Here are results for four molecules from ChEMBL document CHEMBL1212751, “Pharmacokinetics of artemether-lumefantrine and artesunate-amodiaquine in children in Kampala, Uganda” (Antimicrob Agents Chemother, 2010).

In data set [1] the test system is Homo sapiens. Kind of data set: AUC (0-infinity) in Ugandan children patient with uncomplicated malaria assessed as desethylamodiaquine level at 10 mg/kg, perorally qd on first 2 days and then 5 mg/kg, perorally on third day co-administered with artesunate at 4 mg/kg, perorally bid for 3 days. The class given is ADME, organism-based, Plasma. Conditions: in vivo, po. Details: dose 10 mg/kg, time infinity, route oral. A digest of the protocol: (§1)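 Oral AQ-AS was given for 3 days with food and fat to Ugandan children aged 5–13 y (n = 21). Venous blood was drawn pre-last dose and at 2, 4, 8, 24 and 120 h after it. For AQ-DEAQ, plasma was cold-centrifuged at 3,000 × g for 15 min and stored at −80°C. AUC0-∞ used trapezoids plus Clast/λz, with λz usually from the last three points.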

In data set [2] the test system is Homo sapiens. The data set can be described thus: AUC (0-120 hrs) in Ugandan children patient with uncomplicated malaria assessed as desethylamodiaquine level at 10 mg/kg, perorally qd on first 2 days and then 5 mg/kg, perorally on third day co-administered with artesunate at 4 mg/kg, perorally bid for 3 days. The class given is ADME, organism-based, Plasma. To be noted: in vivo, po. Details: dose 10 mg/kg, time < 120 hr, route oral.

A short description of data set [3]: AUC (0-infinity) in healthy human adult at 600 mg administered as single dose. Format: ADME, organism-based. Further details: dose 600 mg, time infinity. Conditions: plasma.
The subject of data set [4] is Homo sapiens. The data set can be described thus: AUC (0-infinity) in healthy human adult assessed as desethylamodiaquine level at 600 mg administered as single dose. Format: ADME, organism-based, Plasma. Details: dose 600 mg, time infinity. Conditions: in vivo.
Data set [5] in a line: Cmax in Ugandan children patient with uncomplicated malaria at 10 mg/kg, perorally qd on first 2 days and then 5 mg/kg, perorally on third day co-administered with artesunate at 4 mg/kg, perorally bid for 3 days. Further details: dose 10 mg/kg, route oral. Format: ADME, organism-based. To be noted: human, in vivo, po. In outline:
as §1

In data set [6] the test system is Homo sapiens. Kind of data set: Plasma concentration in Gabonian malarial children aged 6 months to 10 years assessed as desethylamodiaquine level at 30 mg/kg measured on third day post dose. Conditions: in vivo.
Data set [7] relates to Homo sapiens. The data set can be described thus: Cmax in Ugandan children patient with uncomplicated malaria assessed as desethylamodiaquine level at 10 mg/kg, perorally qd on first 2 days and then 5 mg/kg, perorally on third day co-administered with artesunate at 4 mg/kg, perorally bid for 3 days. The class given is ADME, organism-based. Conditions: in vivo, po. Further details: dose 10 mg/kg, route oral. In outline: as §1

For data set [8], the system named is Homo sapiens. Kind of data set: Plasma concentration in Nigerian human adult malaria patient assessed as desethylamodiaquine level at 25 mg/kg measured on seventh day post dose. To be noted: in vivo.
Data set [9] can be described thus: Half life in Ugandan children patient with uncomplicated malaria at 10 mg/kg, perorally qd on first 2 days and then 5 mg/kg, perorally on third day co-administered with artesunate at 4 mg/kg, perorally bid for 3 days. The class given is ADME, organism-based. Conditions: human, in vivo, po. In outline: as §1
For data set [10], the system named is Homo sapiens. Kind of data set: Half life in Ugandan children patient with uncomplicated malaria assessed as desethylamodiaquine level at 10 mg/kg, perorally qd on first 2 days and then 5 mg/kg, perorally on third day co-administered with artesunate at 4 mg/kg, perorallybid for 3 days. The class given is ADME, organism-based. To be noted: in vivo, po. A digest of the protocol:
as §1

Data set [11] can be described thus: AUC (0-8 hrs) in Ugandan children patient with uncomplicated malaria at 10 mg/kg, perorally qd on first 2 days and then 5 mg/kg, perorally on third day co-administered with artesunate at 4 mg/kg, perorally bid for 3 days. Format: ADME, organism-based. Further details: dose 10 mg/kg, time < 8 hr, route oral. Conditions: human, plasma, po.
Data set [12] can be described thus: AUC (0-infinity) in Ugandan children patient with uncomplicated malaria at 10 mg/kg, perorally qd on first 2 days and then 5 mg/kg, perorally on third day co-administered with artesunate at 4 mg/kg, perorally bid for 3 days. Further details: dose 10 mg/kg, time infinity, route oral. Format: ADME, organism-based. To be noted: human, plasma, po. In outline: as §1

The test system of data set [13] is Homo sapiens. The data set can be described thus: AUC (0-infinity) in Ugandan children patient with uncomplicated malaria assessed as dihydroartemisin administered twice daily for 3 days as 20/120 mg tablets containing artemether-lumefantrine combination. Further details: dose 120 mg, time infinity. Format: ADME, organism-based, Plasma. Conditions: in vivo, po, 72 h. In outline: (§2)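 Children (5–13 y, n = 20) took AL twice daily for 3 days by weight band (20–24 kg, 2 tablets; 25–34 kg, 3; >34 kg, 4), each dose with 250 ml milk (3.3 g fat). Plasma was sampled 0–120 h after the morning last dose. AR and DHA were measured by LC-MS/MS; LR by HPLC-UV (LLOQ 25 ng/ml). Values below LLOQ were treated as missing.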

The test system of data set [14] is Homo sapiens. Kind of data set: Half life in Ugandan children patient with uncomplicated malaria assessed as dihydroartemisin administered twice daily for 3 days as 20/120 mg tablets containing artemether-lumefantrine combination. The class given is ADME, organism-based. To be noted: in vivo, po, 72 h. In outline:
as §2

The subject of data set [15] is Homo sapiens. Kind of data set: Cmax in Ugandan children patient with uncomplicated malaria assessed as dihydroartemisin administered twice daily for 3 days as 20/120 mg tablets containing artemether-lumefantrine combination. Format: ADME, organism-based. Details: dose 120 mg. Conditions: in vivo, po, 72 h. In outline:
as §2

A short description of data set [16]: Half life in Ugandan children patient with uncomplicated malaria administered twice daily for 3 days as 20/120 mg tablets containing artemether-lumefantrine combination. Format: ADME, organism-based. Conditions: human, in vivo, po. A digest of the protocol: as §2
The nature of data set [17]: Cmax in Ugandan children patient with uncomplicated malaria administered twice daily for 3 days as 20/120 mg tablets containing artemether-lumefantrine combination. Further details: dose 120 mg. To be noted: human, in vivo, oral. Format: ADME, organism-based. In outline: as §2
A short description of data set [18]: AUC (0-infinity) in Ugandan children patient with uncomplicated malaria administered twice daily for 3 days as 20/120 mg tablets containing artemether-lumefantrine combination. Format: ADME, organism-based. Details: dose 120 mg, time infinity. To be noted: human, plasma, po. In outline: as §2
The nature of data set [19]: Cmax in Ugandan children patient with uncomplicated malaria at 4 mg/kg, perorally […] for 3 days co-administered with amodiaquine at 10 mg/kg, perorally qd on first 2 days and then 5 mg/kg, perorally on third day. The class given is ADME, organism-based. Details: dose 4 mg/kg, route oral. To be noted: human, in vivo, po. In outline:
(§3)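 Ugandan children aged 5–13 y with uncomplicated malaria (n = 21) were dosed once daily for 3 days, with food and fat. Venous plasma was sampled before the last dose and 2, 4, 8, 24 and 120 h after it, cold-centrifuged and stored at −80°C. AS and DHA were measured by solid-phase extraction LC-MS/MS (positive ion mode). AUC0-∞ used the linear up-log down trapezoidal rule; Cmax was observed.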

The test system of data set [20] is Homo sapiens. Kind of data set: Cmax in Ugandan children patient with uncomplicated malaria assessed as dihydroartemisinin level at 4 mg/kg, perorally […] for 3 days co-administered with amodiaquine at 10 mg/kg, perorally qd on first 2 days and then 5 mg/kg, perorally on third day. To be noted: in vivo, po. Details: dose 4 mg/kg, route oral. The class given is ADME, organism-based. In outline: as §3

Data set [21] concerns Homo sapiens. The data set can be described thus: AUC (0-infinity) in Ugandan children patient with uncomplicated malaria assessed as dihydroartemisinin level at 4 mg/kg, perorally […] co-administered with amodiaquine at 10 mg/kg, perorally qd on first 2 days and then 5 mg/kg, perorally on third day. The class given is ADME, organism-based, Plasma. Details: dose 4 mg/kg, time infinity, route oral. Conditions: in vivo, po. A digest of the protocol:
as §3

Data set [22] has as its system Homo sapiens. Kind of data set: Half life in Ugandan children patient with uncomplicated malaria assessed as dihydroartemisinin level at 4 mg/kg, perorally bid for 3 days co-administered with amodiaquine at 10 mg/kg, perorally qd on first 2 days and then 5 mg/kg, perorally on third day. Format: ADME, organism-based. To be noted: in vivo, po. In outline:
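Ugandan children aged 5–13 y (n = 21) were dosed with food and fat. Venous blood (3 ml) was drawn before the last dose and at 2, 4, 8, 24 and 120 h after it. Samples were iced, cold-centrifuged within 30 min, and the plasma was stored at −80°C. DHA was assayed by SPE LC-MS/MS in positive ion mode. λz came from terminal regression, usually the last three points. Values are geometric means (90% CIs).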

Data set [23] is described as follows: AUC (0-infinity) in Ugandan children patient with uncomplicated malaria at 4 mg/kg, perorally […] for 3 days co-administered with amodiaquine at 10 mg/kg, perorally qd on first 2 days and then 5 mg/kg, perorally on third day. Format: ADME, organism-based. Details: dose 4 mg/kg, route oral, time infinity. To be noted: human, plasma, po. In outline: as §3

Consider `CCN(CC)Cc1cc(Nc2ccnc3cc(Cl)ccc23)ccc1O.Cl`, for which the AUC with Homo sapiens [1] is 14770 ng·h/mL; in the data set on Homo sapiens [2], 11242 ng·h/mL; in the data set with Homo sapiens [4], 8437 ng·h/mL. Also, the AUC(0-inf) in data set [3] worked out at 154 ng·h/mL; in [12], 39.3 ng·h/mL. Besides, the Cmax turned out to be 5.2 ng/mL in data set [5] and 235 ng/mL with Homo sapiens [7]. Further, the results for the Concentration in the data set on Homo sapiens [6] and in the data set with Homo sapiens [8] were 149 ng/mL and 62 ng/mL, respectively. Besides, in data set [9], the half-life is 3.3 h. Further, the t1/2 with Homo sapiens [10] was 60 h. Moreover, in data set [11], the AUC at 8 h amounted to 28.9 ng·h/mL.

As for `CO[C@H]1O[C@@H]2O[C@@]3(C)CC[C@H]4[C@H](C)CC[C@@H]([C@H]1C)[C@@]24OO3` [ARTEMETHER], in the data set with Homo sapiens [13], the AUC was 382 ng·h/mL. The t1/2 in the data set with Homo sapiens [14] worked out at 1.9 h. Also, the Cmax is 119 ng/mL with Homo sapiens [15] and 34 ng/mL in data set [17]. Further, the half-life in [16] is 3.9 h. In addition, the AUC(0-inf) in data set [18] is 168 ng·h/mL.

For `C[C@H]1[C@H](OC(=O)CCC(=O)O)O[C@@H]2O[C@@]3(C)CC[C@H]4[C@H](C)CC[C@@H]1[C@@]24OO3` [ARTESUNATE], the figures for the Cmax (in data set [19]; in the data set with Homo sapiens [20]) were 51.3 ng/mL and 473 ng/mL, respectively. The AUC in the data set on Homo sapiens [21] came out at 1404 ng·h/mL. Further, in the data set on Homo sapiens [22], the t1/2 is 1.3 h. For the same molecule, in data set [23], the AUC(0-inf) stood at 113 ng·h/mL.

Take `CCCCN(CCCC)CC(O)c1cc(Cl)cc2c1-c1ccc(Cl)cc1/C2=C/c1ccc(Cl)cc1` (stereo unspecified) [LUMEFANTRINE]: the half-life in data set [16] is 32.7 h. In [17], the Cmax came out at 6760 ng/mL. Also, the AUC(0-inf) in data set [18] was found to be 210000 ng·h/mL.
